Consider five molecules from publication PMC9273292 (Journal of Ethnopharmacology, 2022).

The subject of data set [1] is HCoV-OC43. The experiment in a line: Cytopathic effect. Format: cell-based, human coronavirus OC43. The conditions noted are these: 100 TCID50, 72 hpi, two-fold serial dilutions. Summed up: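 Confluent cell monolayers are infected with 100 TCID50 HCoV-OC43 (titre by Reed-Muench) and given two-fold serial dilutions of test compound. At 72 hpi, CPE (lysis, rounding, vacuolization) is scored by phase-contrast microscopy; absence of CPE is taken as activity. Remdesivir is the positive control.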

The next data set can be described thus: CCK-8 cytotoxicity assay. Format: cell-based. To be noted: human, HRT-18 cells. Summed up: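 Viability of HRT-18 cells is read by CCK-8 per the kit protocol. Cells are kept in RPMI 1640 with 10% FBS, sodium pyruvate, NEAA and 0.025M HEPES at 37 °C, 5% CO2. Run in triplicate. CC50 comes from a four-parameter log(inhibitor) vs response fit of mean values.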

In data set [2] the test system is HCoV-OC43. The experiment in a line: Antibody-based EC50 assay. It counts as cell-based, human coronavirus OC43. The conditions noted are these: CC50/EC50, HRT-18 cells. In outline: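 HRT-18 cells (RPMI 1640, 10% FBS, 37 °C, 5% CO2) infected with HCoV-OC43 and treated with test compound. Viral nucleocapsid is detected with an anti-OC43 nucleocapsid antibody. Run in triplicate. EC50 comes from a four-parameter log(inhibitor) vs response fit of mean values. SI = CC50/EC50.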

The test system of data set [3] is HCoV-OC43. The experiment in a line: Transmission electron microscopy of infected HRT-18 cells. To be noted: 4 μM, 48 hpi. It counts as cell-based, human coronavirus OC43. In outline: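 HRT-18 monolayers are inoculated with 100 TCID50 HCoV-OC43 for 2 h at 37 °C. Inoculum is then replaced by RPMI 1640 with 2% FBS containing test compound or DMSO. At 48 hpi, virus particles are examined by negative staining under transmission electron microscopy.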

Data set [4] deals with Mpro. The conditions noted are these: cited from earlier work.
For data set [5], the system named is HCoV-OC43. The experiment in a line: Immunofluorescence analysis of HCoV-OC43 nucleocapsid in infected HRT-18 cells. It counts as cell-based, human coronavirus OC43. To be noted: 4 μM, 48 hpi.
In data set [6] the target is SARS-CoV-2 Nsp14N7 methyltransferase (Severe acute respiratory syndrome coronavirus 2, UniProt P0DTD1). The experiment in a line: Nsp14N7-MTase inhibition assay. It counts as biochemical.
The target of data set [7] is recombinant SARS-CoV-2 PLpro (Severe acute respiratory syndrome coronavirus 2, UniProt P0DTD1). In words: PLpro inhibition assay. It counts as biochemical.
The test system of data set [8] is Mpro. To be noted: SARS-CoV-2 model; ref Alhadrami et al., 2021; cited from earlier work.

The structures appear in SMILES notation.

As for `C[C@H]1[C@H](C)CC[C@]2(C)CC[C@]3(C)C(=CC[C@@H]4[C@@]5(C)CC[C@H](O)C(C)(C)[C@@H]5CC[C@]43C)[C@H]12` [Compound 2, α-amyrin], the “inhibition of CPE caused by HCoV-OC43 infection” value (shortened to “inhibition of CPE caused”) with HCoV-OC43 [1] is given as “showed antiviral activity”. For the same molecule, the CC50 in “CCK-8 cytotoxicity assay” turned out to be 24 µM. Further, the “Selective index (SI)” value in the data set with HCoV-OC43 [2] came out at 6.03.

On to `C=C(C)[C@@H]1CC[C@]2(C(=O)O)CC[C@]3(C)[C@H](CC[C@@H]4[C@@]5(C)CC[C@H](O)C(C)(C)[C@@H]5CC[C@]43C)[C@@H]12` [Compound 1, betulinic acid], for which the “inhibition of CPE caused” value in the data set with HCoV-OC43 [1] is on record as “showed antiviral activity”. The “viral particles in infected cells under TEM” value with HCoV-OC43 [3] is given as “no viral particles were detected”. In addition, the “concentration inhibiting Mpro activity by competitive inhibition” value with Mpro [4] was 10 µmol/L. Besides, the “fluorescence signal of virus particles (HCoV-OC43 nucleocapsid)” value with HCoV-OC43 [5] was “substantially reduced the fluorescence signal of virus particles”. The IC50 came to 1.12 µM in data set [6] and 2.03 µM in data set [7]. Also, half-maximal cytotoxicity in “CCK-8 cytotoxicity assay” (CC50) was put at 19.4 µM. Also, in the data set on Mpro [8], the “concentration inhibiting Mpro activity” value was 14.55 µmol/L. Further, in the data set with HCoV-OC43 [2], the “Selective index (SI)” value turned out to be 8.04.

In the case of `O=C1C[C@@H](c2ccc(O)c(O)c2)Oc2cc(O)cc(O)c21` [Compound 8, eriodictyol], in the data set on HCoV-OC43 [1], the “inhibition of CPE caused” value is on record as “showed antiviral activity”.

For the molecule `O=C1C[C@@H](c2ccc(O)cc2)Oc2cc(O)cc(O)c21` [Compound 5, naringenin], in the data set on HCoV-OC43 [1], the “inhibition of CPE caused” value is reported as “showed antiviral activity”.

Take `O=c1c(O)c(-c2ccc(O)c(O)c2)oc2cc(O)cc(O)c12` [Compound 11, quercetin]: the “inhibition of CPE caused” value in the data set on HCoV-OC43 [1] is on record as “showed antiviral activity”. The molecule also came in with a CC50 in the data set “CCK-8 cytotoxicity assay” of 34 µM. In addition, the “Selective index (SI)” value in the data set on HCoV-OC43 [2] turned out to be 7.29.
